Experimental data from ChEMBL document CHEMBL1145153, “Discovery of potent anilide inhibitors against the severe acute respiratory syndrome 3CL protease” (J Med Chem, 2005).
pIC50, pKi: −log10 of the molar value. *1 amine or outer side, *2 acyl side, *3 side chain or, on linkers, in order; H or OH if unused. Where a SMILES comes first, the peptide text is derived from it. [ ]: non-standard residue; d: D form. The star is where a group is joined. ξ: configuration not given here. NH(2-Cl-4-NO2-phenyl) = O=[N+]([O-])c1ccc(N*)c(Cl)c1; Phe(4-F) = N[C@@H](Cc1ccc(F)cc1)C(=O)O; Thr(3ξ) = CC(O)[C@H](N)C(=O)O; Morpholide = C1CN(*)CCO1; Cbz = O=C(OCc1ccccc1)*; CO = O=C([*:1])[*:2]; Piv = CC(C)(C)C(=O)*; Propionyl = CCC(=O)*; Bz = O=C(c1ccccc1)*; X1 = CC1CCN(*)O1

Test: Concentration required to inhibit SARS-CoV 3CL protease catalyzed cleavage of fluorogenic peptide Dabcyl-KTSAVLQSGFRKME-Edans by 50%
Summary of the method: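 Purified enzyme (stock held in 12 mM Tris-HCl pH 7.5, 120 mM NaCl, 0.1 mM EDTA, 1 mM DTT, 7.5 mM β-ME) at 50 nM with 6 μM substrate in 20 mM Bis-Tris pH 7.0. Cleavage followed as fluorescence increase, excitation 355 nm, emission 538 nm. IC50 taken from initial velocities plotted against inhibitor concentration.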
Compound `CC1CCN(C(=O)N[C@H](C(=O)N[C@@H](Cc2ccccc2)C(=O)N[C@@H](Cc2ccccc2)C(=O)Nc2ccc([N+](=O)[O-])cc2Cl)C(C)C)O1` (stereo not given in full) has a pIC50 of 5.15. In the case of `CN(C)c1ccc(C(=O)N[C@@H](Cc2ccccc2)C(=O)Nc2ccccc2Cl)cc1`, the pIC50 was less than 5.00. With `O=C(CCC(=O)N[C@@H](Cc1ccccc1)C(=O)Nc1ccc([N+](=O)[O-])cc1Cl)NC(Cc1ccccc1)C(=O)Nc1ccc([N+](=O)[O-])cc1Cl` (stereo not given in full) the pIC50 was less than 4.30. In the case of `O=C(C[C@H](O)C(=O)N[C@@H](Cc1ccccc1)C(=O)Nc1ccc([N+](=O)[O-])cc1Cl)NC(Cc1ccccc1)C(=O)Nc1ccc([N+](=O)[O-])cc1Cl` (stereo not given in full), the pIC50 was 5.40. For `CCCC(=O)N[C@H](C(=O)N[C@@H](CC(C)C)C(=O)N[C@@H](Cc1ccccc1)C(=O)Nc1ccc([N+](=O)[O-])cc1Cl)C(C)C`, the pIC50 was 5.15. For `CC(C)C[C@H](NC(=O)[C@@H](NC(=O)c1ccccc1)C(C)C)C(=O)N[C@@H](Cc1ccccc1)C(=O)Nc1ccc([N+](=O)[O-])cc1Cl`, the pIC50 was 5.40. For `CCCCCCCCCCCCCCC(Br)C(=O)N[C@@H](Cc1ccccc1)C(=O)Nc1ccc([N+](=O)[O-])cc1Cl` (stereo not given in full), the pIC50 was 5.52. `CC(C)[C@H](NC(=O)c1cccs1)C(=O)C[C@@H](Cc1ccccc1)C(=O)N[C@@H](Cc1ccccc1)C(=O)Nc1ccc([N+](=O)[O-])cc1Cl` gave a pIC50 of 4.80. `Nc1ccc(C(=O)N[C@@H](Cc2ccccc2)C(=O)Nc2ccc([N+](=O)[O-])cc2Cl)cc1N` showed a pIC50 of 5.70. `CC(C)C[C@H](NC(=O)[C@@H](NC(=O)N1CCOCC1)C(C)C)C(=O)N[C@@H](Cc1ccccc1)C(=O)Nc1ccc([N+](=O)[O-])cc1Cl` gave a pIC50 of 4.72. `CC(C)C[C@H](NC(=O)[C@@H](NC(=O)c1cccs1)C(C)C)C(=O)N[C@@H](Cc1ccccc1)C(=O)Nc1ccc([N+](=O)[O-])cc1Cl` showed a pIC50 of 5.30. With `CC(C)C[C@H](CC(=O)[C@@H](NC(=O)N1CCOCC1)C(C)C)C(=O)N[C@@H](Cc1ccccc1)C(=O)Nc1ccc([N+](=O)[O-])cc1Cl` the pIC50 was 4.54. `CN(C)c1ccc(C(=O)N[C@@H](Cc2ccccc2)C(=O)Nc2ccccc2)cc1` showed a pIC50 of less than 5.00. In the case of `O=C(N[C@@H](Cc1ccccc1)C(=O)Nc1ccc([N+](=O)[O-])cc1Cl)c1ccccc1`, the pIC50 was less than 5.00. For `CC(C)(C)OC(=O)N[C@@H](Cc1ccccc1)C(=O)Nc1ccc([N+](=O)[O-])cc1Cl`, the pIC50 was less than 4.30. `O=C(Nc1ccc([N+](=O)[O-])cc1Cl)C(Cc1ccccc1)NC(=O)[C@H](O)[C@@H](O)C(=O)N[C@@H](Cc1ccccc1)C(=O)Nc1ccc([N+](=O)[O-])cc1Cl` (stereo not given in full) showed a pIC50 of 5.30. For `CN(C)c1ccc(C(=O)N[C@@H](Cc2ccccc2)C(=O)Nc2ccc([N+](=O)[O-])cc2)cc1`, the pIC50 was less than 5.00. `O=C(N[C@@H](Cc1ccccc1)C(=O)Nc1ccc([N+](=O)[O-])cc1)c1ccccc1` gave a pIC50 of less than 5.00. In the case of `CCC(=O)N[C@H](C(=O)C[C@@H](CC(C)C)C(=O)N[C@@H](Cc1ccccc1)C(=O)Nc1ccc([N+](=O)[O-])cc1Cl)C(C)C`, the pIC50 was 4.57. `CC(C)C[C@H](CC(=O)[C@@H](NC(=O)c1ccccc1)C(C)C)C(=O)N[C@@H](Cc1ccccc1)C(=O)Nc1ccc([N+](=O)[O-])cc1Cl` showed a pIC50 of 4.68. In the case of `CC(C)C[C@H](CC(=O)[C@@H](NC(=O)OC(C)(C)C)C(C)C)C(=O)N[C@@H](Cc1ccccc1)C(=O)Nc1ccc([N+](=O)[O-])cc1Cl`, the pIC50 was 4.72. Work on `CC(C)C[C@H](CC(=O)[C@@H](NC(=O)c1cccs1)C(C)C)C(=O)N[C@@H](Cc1ccccc1)C(=O)Nc1ccc([N+](=O)[O-])cc1Cl` yielded a pIC50 of 4.66. `CC(O)[C@H](NC(=O)[C@H](O)[C@@H](O)C(=O)N[C@H](C(=O)N[C@H](Cc1ccccc1)C(=O)Nc1ccc([N+](=O)[O-])cc1Cl)C(C)O)C(=O)N[C@@H](Cc1ccccc1)C(=O)Nc1ccc([N+](=O)[O-])cc1Cl` (stereo not given in full) gave a pIC50 of 5.70. In the case of `CC(O)[C@H](NC(=O)C[C@@H](O)C(=O)N[C@H](C(=O)N[C@@H](Cc1ccccc1)C(=O)Nc1ccc([N+](=O)[O-])cc1Cl)C(C)O)C(=O)NC(Cc1ccccc1)C(=O)Nc1ccc([N+](=O)[O-])cc1Cl` (stereo not given in full), the pIC50 was 5.70. `CN(C)c1ccc(C(=O)N[C@@H](Cc2ccccc2)C(=O)Nc2ccc([N+](=O)[O-])cc2Cl)cc1` showed a pIC50 of 7.22. In the case of `CC(O)[C@H](NC(=O)CCC(=O)N[C@H](C(=O)N[C@@H](Cc1ccccc1)C(=O)Nc1ccc([N+](=O)[O-])cc1Cl)C(C)O)C(=O)NC(Cc1ccccc1)C(=O)Nc1ccc([N+](=O)[O-])cc1Cl` (stereo not given in full), the pIC50 was 5.70. `CC(C)[C@H](NC(=O)c1cccs1)C(=O)N[C@@H](Cc1ccccc1)C(=O)N[C@@H](Cc1ccccc1)C(=O)Nc1ccc([N+](=O)[O-])cc1Cl` gave a pIC50 of 5.30. Compound `CC(C)C[C@H](NC(=O)[C@@H](NC(=O)OC(C)(C)C)C(C)C)C(=O)N[C@@H](Cc1ccccc1)C(=O)Nc1ccc([N+](=O)[O-])cc1Cl` has a pIC50 of less than 5.00. With `O=C(N[C@@H](Cc1ccccc1)C(=O)Nc1ccc([N+](=O)[O-])cc1Cl)c1ccc([N+](=O)[O-])cc1` the pIC50 was less than 5.00. Work on `O=C(/C=C/c1c[nH]c2ccccc12)N[C@@H](Cc1ccccc1)C(=O)Nc1ccc([N+](=O)[O-])cc1Cl` yielded a pIC50 of 5.52. For `CC(C)[C@H](NC(=O)c1ccccc1)C(=O)N[C@@H](Cc1ccc(F)cc1)C(=O)N[C@H](C(=O)N[C@@H](Cc1ccccc1)C(=O)Nc1ccc([N+](=O)[O-])cc1Cl)C(C)O` (stereo not given in full) (Bz-V[Phe(4-F)][Thr(3ξ)]F-{NH(2-Cl-4-NO2-phenyl)}), the pIC50 was 5.70. `CC(C)[C@H](NC(=O)OCc1ccccc1)C(=O)N[C@@H](Cc1ccccc1)C(=O)N[C@H](C(=O)N[C@@H](Cc1ccccc1)C(=O)Nc1ccc([N+](=O)[O-])cc1Cl)C(C)O` (stereo not given in full) (Cbz-VF[Thr(3ξ)]F-{NH(2-Cl-4-NO2-phenyl)}) gave a pIC50 of 5.22. `CC(C)[C@H](NC(=O)C(C)(C)C)C(=O)N[C@@H](Cc1ccccc1)C(=O)N[C@H](C(=O)N[C@@H](Cc1ccccc1)C(=O)Nc1ccc([N+](=O)[O-])cc1Cl)C(C)O` (stereo not given in full) (Piv-VF[Thr(3ξ)]F-{NH(2-Cl-4-NO2-phenyl)}) showed a pIC50 of 5.70. For `CCC(=O)N[C@H](C(=O)N[C@@H](CC(C)C)C(=O)N[C@H](C(=O)N[C@@H](Cc1ccccc1)C(=O)Nc1ccc([N+](=O)[O-])cc1Cl)C(C)O)C(C)C` (stereo not given in full) (Propionyl-VL[Thr(3ξ)]F-{NH(2-Cl-4-NO2-phenyl)}), the pIC50 was 5.15. `CCC(=O)N[C@H](C(=O)N[C@@H](Cc1ccc(F)cc1)C(=O)N[C@H](C(=O)N[C@@H](Cc1ccccc1)C(=O)Nc1ccc([N+](=O)[O-])cc1Cl)C(C)O)C(C)C` (stereo not given in full) (Propionyl-V[Phe(4-F)][Thr(3ξ)]F-{NH(2-Cl-4-NO2-phenyl)}) gave a pIC50 of 5.30. With `CC(C)C[C@H](NC(=O)[C@@H](NC(=O)N1CCOCC1)C(C)C)C(=O)N[C@H](C(=O)N[C@@H](Cc1ccccc1)C(=O)Nc1ccc([N+](=O)[O-])cc1Cl)C(C)O` (stereo not given in full) ({Morpholide-CO}-VL[Thr(3ξ)]F-{NH(2-Cl-4-NO2-phenyl)}) the pIC50 was 4.80. In the case of `CC1CCN(C(=O)N[C@H](C(=O)N[C@@H](Cc2ccccc2)C(=O)N[C@H](C(=O)N[C@@H](Cc2ccccc2)C(=O)Nc2ccc([N+](=O)[O-])cc2Cl)C(C)O)C(C)C)O1` (stereo not given in full) ({X1-CO}-VF[Thr(3ξ)]F-{NH(2-Cl-4-NO2-phenyl)}), the pIC50 was 5.30. Compound `O=C(Nc1ccc([N+](=O)[O-])cc1Cl)c1cc(Cl)ccc1O` [NICLOSAMIDE] has a pIC50 of less than 5.00.

Test: Inhibitory constant against SARS-CoV 3CL protease catalyzed cleavage of fluorogenic peptide Dabcyl-KTSAVLQSGFRKME-Edans
Summary of the method: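 Fluorometric cleavage assay in 20 mM Bis-Tris pH 7.0, excitation 355 nm, emission 538 nm. Enzyme stock held in 12 mM Tris-HCl pH 7.5 with NaCl, EDTA, DTT and β-ME. Initial rates measured at two fixed inhibitor concentrations across various substrate concentrations. Ki derived using double-reciprocal plots of rate versus substrate concentration.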
`CC1CCN(C(=O)N[C@H](C(=O)N[C@@H](Cc2ccccc2)C(=O)N[C@@H](Cc2ccccc2)C(=O)Nc2ccc([N+](=O)[O-])cc2Cl)C(C)C)O1` (stereo not given in full) gave a pKi of 5.54. Compound `O=C(C[C@H](O)C(=O)N[C@@H](Cc1ccccc1)C(=O)Nc1ccc([N+](=O)[O-])cc1Cl)NC(Cc1ccccc1)C(=O)Nc1ccc([N+](=O)[O-])cc1Cl` (stereo not given in full) has a pKi of 5.51. Compound `CC(C)C[C@H](NC(=O)[C@@H](NC(=O)c1cccs1)C(C)C)C(=O)N[C@@H](Cc1ccccc1)C(=O)Nc1ccc([N+](=O)[O-])cc1Cl` has a pKi of 5.64. For `CN(C)c1ccc(C(=O)N[C@@H](Cc2ccccc2)C(=O)Nc2ccc([N+](=O)[O-])cc2Cl)cc1`, the pKi was 7.52. `CC(C)[C@H](NC(=O)c1cccs1)C(=O)N[C@@H](Cc1ccccc1)C(=O)N[C@@H](Cc1ccccc1)C(=O)Nc1ccc([N+](=O)[O-])cc1Cl` gave a pKi of 5.37. `CC(C)[C@H](NC(=O)OCc1ccccc1)C(=O)N[C@@H](Cc1ccccc1)C(=O)N[C@H](C(=O)N[C@@H](Cc1ccccc1)C(=O)Nc1ccc([N+](=O)[O-])cc1Cl)C(C)O` (stereo not given in full) (Cbz-VF[Thr(3ξ)]F-{NH(2-Cl-4-NO2-phenyl)}) showed a pKi of 5.82. `CC1CCN(C(=O)N[C@H](C(=O)N[C@@H](Cc2ccccc2)C(=O)N[C@H](C(=O)N[C@@H](Cc2ccccc2)C(=O)Nc2ccc([N+](=O)[O-])cc2Cl)C(C)O)C(C)C)O1` (stereo not given in full) ({X1-CO}-VF[Thr(3ξ)]F-{NH(2-Cl-4-NO2-phenyl)}) gave a pKi of 5.79.
